Measurements of several laboratories.
Each line is one published result; the experiments were not run side by side.
Target: Serine/threonine-protein kinase PAK 5 (PAK5, Homo sapiens, UniProt Q9P286)

| Structure (SMILES) | effect on | technique | tested at | remaining binding [%] |
| --- | --- | --- | --- | --- |
| CC1=C(C#N)C(c2ccc3c(c2)c(NC(=O)c2ccccc2C)nn3C)C(C#N)=C(C)N1 | cell-free assay | competition with immobilised ligand | 1 µM | 100 |
| FC(F)(F)Oc1cccc(-c2cnc3ccc(-c4ccncc4)nn23)c1 | cell-free assay | competition with immobilised ligand | 5 µM | 43 |
| C[C@@H](c1ccc(-n2cnc3c(N)ncnc32)cc1)N1CCc2nn(C)c(Cc3ccccc3)c2C1=O | binding | competition with immobilised ligand | 0.1 µM | 69 |
| O=C(NCC1CCOCC1)c1n[nH]cc1NC(=O)c1c(F)cccc1F | binding | competition with immobilised ligand | 1 µM | 79 |
| CN(C)c1ncc(F)c(-c2cnn3ncccc23)n1 | binding | – | 1 µM | 76 |
| COc1ncc2cc3ccccc3nc2c1C#N | cell-free assay | competition with immobilised ligand | 5 µM | 100 |
| COc1cnc(Nc2cccc(S(N)(=O)=O)c2)nc1N1CCN(c2ccccc2)C(=O)C1 | binding | competition with immobilised ligand | 1 µM | 82 |
| CN(c1nccc(-c2cnn3ncccc23)n1)C1CC1 | binding | – | 1 µM | 100 |
| C[C@@]1(Cc2ccc(C#N)cc2)C(=O)N(c2cc(Cl)cc(Cl)c2)c2ncc(C(=O)NC3(c4nc(C5CCC5)no4)CC3)n21 | cell-free assay | competition with immobilised ligand | 1 µM | 100 |
| CNC(=O)[C@@H]1CC[C@@H](n2c(-c3ccc4cnccc4c3)nc3ccc(C(=O)NCc4cccc(C(N)=O)c4)cc32)C1 | binding | competition with immobilised ligand | 1 µM | 100 |
| CC1CCCN1c1nccc(-c2cnn3ncccc23)n1 (stereo not drawn) | binding | – | 1 µM | 70 |
| CN(C)CC#Cc1ccc(OCCCc2sc(N3CCc4cccc(C(=O)Nc5nc6ccccc6s5)c4C3)nc2C(=O)O)c(F)c1 | cell-free assay | competition with immobilised ligand | 1 µM | 91 |
| CN(C)c1nccc(-c2cnn3ncccc23)n1 | binding | – | 1 µM | 92 |
| COc1ccc2c(c1)O[C@H](c1ccc(OC)c(OC)c1)C[C@@H]2NC(=O)C1(c2ccc3c(c2)OC(F)(F)O3)CC1 | cell-free assay | competition with immobilised ligand | 1 µM | 100 |
| C[C@@H]1CCN(c2nccc(-c3cnn4ncccc34)n2)C1 | binding | – | 1 µM | 90 |
| O=C(c1ccc(Nc2nccc(-c3cc4ccccc4s3)n2)cc1)N1CCC(N2CCCC2)CC1 | binding | competition with immobilised ligand | 1 µM | 79 |
| CS(=O)(=O)N1CCCC(NC(=O)[C@H](CCC2CCCCC2)NC(=O)c2ccc(CNc3ncnc4c3nnn4-c3ccccc3)cc2)C1 (stereo partly drawn) | cell-free assay | competition with immobilised ligand | 0.1 µM | 100 |
| O=C(c1ccc(Nc2ncc(Cl)c(-c3cc4ccccc4s3)n2)cc1)N1CCC(N2CCCC2)CC1 | binding | competition with immobilised ligand | 1 µM | 77 |
| N[C@@H]1CCN(c2nccc(-c3cnn4ncccc34)n2)C1 | binding | – | 1 µM | 78 |
| Cc1cnc(Nc2ccc(C(=O)N3CCC(N4CCCC4)CC3)cc2)nc1-c1cc2ccccc2s1 | binding | competition with immobilised ligand | 1 µM | 68 |
| CO[C@H]1CC[C@H](CNc2ccc(S(=O)(=O)NC(=O)c3ccc(N4CCN(CC5=C(c6ccc(Cl)cc6)CC(C)(C)CC5)CC4)cc3Oc3cnc4[nH]ccc4c3)cc2[N+](=O)[O-])CC1 | cell-free assay | competition with immobilised ligand | 1 µM | 99 |
